Experimental findings from ChEMBL document CHEMBL2163245 (J Med Chem, 2012) are described below.

The source made the active and inactive calls. The calls are words filed in the database; no cut-off is given here.

Data set [1] is described as follows: Selectivity ratio of IC50 for KCNQ1 to KCNQ2.
In data set [2] the target is T1, Potassium voltage-gated channel subfamily KQT member 2 (Homo sapiens, UniProt O43526). Put plainly: Antagonist activity at KCNQ2 expressed in CHO cells incubated for 3 mins by automated patch clamp assay. The data set is classed as functional, cell-based. (The patch-clamp technique gives a direct electrical read-out from membranes.)
T1 sequence (O43526 whole entry): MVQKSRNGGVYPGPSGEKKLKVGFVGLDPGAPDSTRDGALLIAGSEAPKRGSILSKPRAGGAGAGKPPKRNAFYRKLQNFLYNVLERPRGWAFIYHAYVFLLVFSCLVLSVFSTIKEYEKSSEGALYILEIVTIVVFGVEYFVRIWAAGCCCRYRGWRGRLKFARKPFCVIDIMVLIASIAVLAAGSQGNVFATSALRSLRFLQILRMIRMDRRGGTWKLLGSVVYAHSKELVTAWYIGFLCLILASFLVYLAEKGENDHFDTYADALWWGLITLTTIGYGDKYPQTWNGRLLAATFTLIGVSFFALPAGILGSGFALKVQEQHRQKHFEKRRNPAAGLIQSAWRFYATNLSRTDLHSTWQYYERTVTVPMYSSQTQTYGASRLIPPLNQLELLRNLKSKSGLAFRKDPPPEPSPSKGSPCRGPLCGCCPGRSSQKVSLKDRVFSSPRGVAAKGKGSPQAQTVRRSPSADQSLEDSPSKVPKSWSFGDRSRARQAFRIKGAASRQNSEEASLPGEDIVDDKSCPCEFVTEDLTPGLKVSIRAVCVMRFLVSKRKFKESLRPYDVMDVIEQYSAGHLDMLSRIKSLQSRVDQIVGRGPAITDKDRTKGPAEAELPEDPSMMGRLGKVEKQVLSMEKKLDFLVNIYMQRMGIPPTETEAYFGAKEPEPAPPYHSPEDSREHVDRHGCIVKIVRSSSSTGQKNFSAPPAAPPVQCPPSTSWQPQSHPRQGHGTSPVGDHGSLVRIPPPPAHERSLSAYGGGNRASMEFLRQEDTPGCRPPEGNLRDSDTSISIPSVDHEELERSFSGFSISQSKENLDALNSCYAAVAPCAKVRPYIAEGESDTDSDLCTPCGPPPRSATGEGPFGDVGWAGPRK
Data set [3] in a line: Plasma concentration in Sprague-Dawley rat at 10 mg/kg, ip after 1 hr by LC.MS analysis. Type of data set: ADME, organism-based. The arrangement: dose 10 mg/kg, route intraperitoneal. Summed up: (§1)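 Male Sprague-Dawley rats (250 g) dosed 10 mg/kg i.p., formulated 3 mg/mL in 10% Tween 80/sterile water. Blood (cardiac puncture) and brain taken at 1 h. Brain washed in cold PBS, frozen, homogenized 1:3 (w/w) in 70:30 isopropanol:water. Plasma and homogenate precipitated with acetonitrile containing carbamazepine internal standard, diluted 1:1 with water, quantified by ESI LC/MS/MS using MRM in positive mode.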

In data set [4] the test system is Plasma. The data set can be described thus: Fraction unbound in rat plasma. The data set is classed as ADME, cell-free.
Data set [5] deals with Voltage-gated potassium channel, KQT; KCNQ2(Kv7.2)/KCNQ3(Kv7.3) (Homo sapiens, UniProt O43525+O43526). The data set can be described thus: Antagonist activity at KCNQ2/Q3 expressed in CHO cells incubated for 3 mins by automated patch clamp assay.
Voltage-gated potassium channel, KQT; KCNQ2(Kv7.2)/KCNQ3(Kv7.3), sequence (O43526 whole entry): as above
Voltage-gated potassium channel, KQT; KCNQ2(Kv7.2)/KCNQ3(Kv7.3), sequence (O43525 whole entry): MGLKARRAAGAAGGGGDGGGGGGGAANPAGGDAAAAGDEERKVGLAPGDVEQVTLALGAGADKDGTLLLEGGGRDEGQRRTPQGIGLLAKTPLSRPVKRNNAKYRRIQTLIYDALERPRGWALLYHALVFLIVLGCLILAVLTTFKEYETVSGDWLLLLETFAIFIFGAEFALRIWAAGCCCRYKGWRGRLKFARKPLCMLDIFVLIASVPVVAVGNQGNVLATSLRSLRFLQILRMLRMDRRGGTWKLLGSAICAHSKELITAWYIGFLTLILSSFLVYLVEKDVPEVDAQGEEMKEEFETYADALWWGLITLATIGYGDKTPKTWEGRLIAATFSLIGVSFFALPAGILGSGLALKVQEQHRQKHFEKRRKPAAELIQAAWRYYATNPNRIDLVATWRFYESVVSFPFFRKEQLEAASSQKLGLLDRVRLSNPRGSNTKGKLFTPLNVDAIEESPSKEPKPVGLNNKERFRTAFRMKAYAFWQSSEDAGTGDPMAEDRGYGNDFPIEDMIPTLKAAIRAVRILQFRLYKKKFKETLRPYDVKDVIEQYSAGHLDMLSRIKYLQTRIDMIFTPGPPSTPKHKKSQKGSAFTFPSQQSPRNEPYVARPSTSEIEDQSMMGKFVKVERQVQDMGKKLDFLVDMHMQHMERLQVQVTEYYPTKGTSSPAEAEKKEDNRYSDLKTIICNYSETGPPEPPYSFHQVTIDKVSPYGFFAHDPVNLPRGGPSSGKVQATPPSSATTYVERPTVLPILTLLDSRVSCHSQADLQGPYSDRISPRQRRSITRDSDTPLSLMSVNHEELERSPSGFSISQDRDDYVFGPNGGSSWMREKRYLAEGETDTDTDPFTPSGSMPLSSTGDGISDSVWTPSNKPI
Data set [6] concerns the target Melatonin receptor type 1A (Homo sapiens) (UniProt P48039). Put plainly: Inhibition of human MT1 at 10 uM.
Data set [7] can be described thus: Inhibition of L-type calcium channel at 10 uM.
In data set [8] the target is Voltage-gated inwardly rectifying potassium channel KCNH2 (Homo sapiens, UniProt Q12809). Put plainly: Inhibition of human ERG.
Voltage-gated inwardly rectifying potassium channel KCNH2, sequence (Q12809 whole entry): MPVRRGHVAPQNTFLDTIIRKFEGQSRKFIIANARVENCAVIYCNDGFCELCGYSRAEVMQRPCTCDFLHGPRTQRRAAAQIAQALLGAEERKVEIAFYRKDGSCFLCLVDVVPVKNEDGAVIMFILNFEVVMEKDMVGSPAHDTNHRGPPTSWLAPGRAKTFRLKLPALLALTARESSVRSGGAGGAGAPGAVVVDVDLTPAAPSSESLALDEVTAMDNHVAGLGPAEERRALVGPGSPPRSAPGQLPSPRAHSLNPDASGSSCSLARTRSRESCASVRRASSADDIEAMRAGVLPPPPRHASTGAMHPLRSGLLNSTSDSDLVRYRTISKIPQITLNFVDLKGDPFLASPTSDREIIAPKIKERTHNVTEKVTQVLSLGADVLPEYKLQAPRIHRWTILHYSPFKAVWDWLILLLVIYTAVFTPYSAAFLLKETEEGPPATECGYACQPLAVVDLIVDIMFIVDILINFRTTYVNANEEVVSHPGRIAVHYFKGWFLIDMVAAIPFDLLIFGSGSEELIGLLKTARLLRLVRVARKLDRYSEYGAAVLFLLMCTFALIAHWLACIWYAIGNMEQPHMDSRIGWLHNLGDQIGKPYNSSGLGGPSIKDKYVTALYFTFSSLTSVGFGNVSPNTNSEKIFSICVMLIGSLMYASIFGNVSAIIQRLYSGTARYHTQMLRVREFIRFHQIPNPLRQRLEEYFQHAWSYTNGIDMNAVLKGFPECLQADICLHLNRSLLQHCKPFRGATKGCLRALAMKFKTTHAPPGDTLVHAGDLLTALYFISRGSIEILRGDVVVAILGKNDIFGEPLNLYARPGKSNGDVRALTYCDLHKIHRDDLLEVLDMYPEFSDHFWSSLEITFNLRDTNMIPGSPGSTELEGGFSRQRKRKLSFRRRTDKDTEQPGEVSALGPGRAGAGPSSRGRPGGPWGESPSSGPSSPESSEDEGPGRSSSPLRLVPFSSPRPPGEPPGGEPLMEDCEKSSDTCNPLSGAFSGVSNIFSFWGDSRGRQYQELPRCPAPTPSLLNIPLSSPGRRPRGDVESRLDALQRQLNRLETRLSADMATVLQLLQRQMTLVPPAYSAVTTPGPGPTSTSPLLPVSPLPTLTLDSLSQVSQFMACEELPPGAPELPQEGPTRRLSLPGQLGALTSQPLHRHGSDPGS
The target of data set [9] is Cytochrome P450 2D6 (Homo sapiens, UniProt P10635).
Cytochrome P450 2D6, sequence (P10635 whole entry): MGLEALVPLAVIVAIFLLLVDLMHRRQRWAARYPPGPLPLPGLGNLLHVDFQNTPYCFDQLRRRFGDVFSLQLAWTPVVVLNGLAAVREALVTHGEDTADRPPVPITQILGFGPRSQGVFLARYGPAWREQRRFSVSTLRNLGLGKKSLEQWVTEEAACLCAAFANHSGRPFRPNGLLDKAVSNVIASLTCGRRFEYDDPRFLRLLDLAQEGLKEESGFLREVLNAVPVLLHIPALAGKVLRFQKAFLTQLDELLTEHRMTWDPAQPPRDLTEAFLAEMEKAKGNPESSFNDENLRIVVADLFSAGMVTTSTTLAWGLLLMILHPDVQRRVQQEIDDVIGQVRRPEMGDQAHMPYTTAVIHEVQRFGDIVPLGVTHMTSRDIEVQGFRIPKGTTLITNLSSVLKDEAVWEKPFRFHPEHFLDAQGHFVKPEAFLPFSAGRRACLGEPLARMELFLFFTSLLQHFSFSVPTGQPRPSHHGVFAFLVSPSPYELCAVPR
Data set [10] deals with T2, Potassium voltage-gated channel subfamily KQT member 4 (Homo sapiens, UniProt P56696).
T2 sequence (P56696 whole entry): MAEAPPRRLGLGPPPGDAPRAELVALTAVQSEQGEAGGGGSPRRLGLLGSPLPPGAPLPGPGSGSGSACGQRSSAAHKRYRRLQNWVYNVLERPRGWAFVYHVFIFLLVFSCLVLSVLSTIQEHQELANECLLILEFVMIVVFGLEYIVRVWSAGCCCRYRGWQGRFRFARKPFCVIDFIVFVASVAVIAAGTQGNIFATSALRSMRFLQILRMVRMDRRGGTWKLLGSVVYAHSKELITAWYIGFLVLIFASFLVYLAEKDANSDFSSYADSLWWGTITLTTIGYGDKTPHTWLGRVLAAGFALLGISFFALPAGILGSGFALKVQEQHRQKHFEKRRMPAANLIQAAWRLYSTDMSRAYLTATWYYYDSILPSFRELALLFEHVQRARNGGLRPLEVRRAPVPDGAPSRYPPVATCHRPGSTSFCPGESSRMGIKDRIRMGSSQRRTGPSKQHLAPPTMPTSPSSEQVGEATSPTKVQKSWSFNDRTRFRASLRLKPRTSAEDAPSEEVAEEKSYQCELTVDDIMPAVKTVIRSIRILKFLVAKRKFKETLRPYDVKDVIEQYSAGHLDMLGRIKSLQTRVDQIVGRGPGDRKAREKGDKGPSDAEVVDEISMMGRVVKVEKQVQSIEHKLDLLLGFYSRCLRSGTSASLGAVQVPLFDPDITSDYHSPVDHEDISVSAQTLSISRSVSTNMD
Put plainly: Antagonist activity at KCNQ4 expressed in CHO cells incubated for 3 mins by automated patch clamp assay. Type of data set: functional, cell-based. Summed up:
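Population patch clamp on CHO cells stably expressing KCNQ4, freshly dislodged at 7,000 cells/well in extracellular solution (mM: 137 NaCl, 4 KCl, 1 MgCl2, 1.8 CaCl2, 10 HEPES, 10 glucose, pH 7.4). Cells were perforated with 50 μg/ml amphotericin B, held at -70 mV, and stepped to +40 mV. Current was measured at +40 mV before and after 3 min compound exposure and expressed as percent change in the same well.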

Data set [11] concerns the target T3, Cytochrome P450 1A2 (Homo sapiens, UniProt P05177).
T3 sequence (P05177 whole entry): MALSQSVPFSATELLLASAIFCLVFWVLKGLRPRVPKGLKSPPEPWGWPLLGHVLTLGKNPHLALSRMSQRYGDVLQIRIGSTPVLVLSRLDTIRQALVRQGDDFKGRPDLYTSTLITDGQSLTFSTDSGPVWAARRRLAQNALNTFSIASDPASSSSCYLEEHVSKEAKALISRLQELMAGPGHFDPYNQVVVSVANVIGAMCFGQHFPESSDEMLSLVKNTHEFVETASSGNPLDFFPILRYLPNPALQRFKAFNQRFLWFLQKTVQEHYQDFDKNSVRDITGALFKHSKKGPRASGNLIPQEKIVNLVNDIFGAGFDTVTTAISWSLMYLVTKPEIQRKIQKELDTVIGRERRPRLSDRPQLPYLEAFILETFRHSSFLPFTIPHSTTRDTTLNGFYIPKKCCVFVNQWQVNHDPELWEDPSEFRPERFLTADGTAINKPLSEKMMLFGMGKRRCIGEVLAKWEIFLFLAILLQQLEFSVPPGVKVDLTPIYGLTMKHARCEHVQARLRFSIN

Data set [12] addresses Cytochrome P450 2C9 (Homo sapiens, UniProt P11712).
Data set [13] is described as follows: Inhibition of N-type calcium channel at 10 uM.
Data set [14] can be described thus: Inhibition of KATP.
Data set [15] addresses T4, Potassium voltage-gated channel subfamily KQT member 1 (Homo sapiens, UniProt P51787).
T4 sequence (P51787 whole entry): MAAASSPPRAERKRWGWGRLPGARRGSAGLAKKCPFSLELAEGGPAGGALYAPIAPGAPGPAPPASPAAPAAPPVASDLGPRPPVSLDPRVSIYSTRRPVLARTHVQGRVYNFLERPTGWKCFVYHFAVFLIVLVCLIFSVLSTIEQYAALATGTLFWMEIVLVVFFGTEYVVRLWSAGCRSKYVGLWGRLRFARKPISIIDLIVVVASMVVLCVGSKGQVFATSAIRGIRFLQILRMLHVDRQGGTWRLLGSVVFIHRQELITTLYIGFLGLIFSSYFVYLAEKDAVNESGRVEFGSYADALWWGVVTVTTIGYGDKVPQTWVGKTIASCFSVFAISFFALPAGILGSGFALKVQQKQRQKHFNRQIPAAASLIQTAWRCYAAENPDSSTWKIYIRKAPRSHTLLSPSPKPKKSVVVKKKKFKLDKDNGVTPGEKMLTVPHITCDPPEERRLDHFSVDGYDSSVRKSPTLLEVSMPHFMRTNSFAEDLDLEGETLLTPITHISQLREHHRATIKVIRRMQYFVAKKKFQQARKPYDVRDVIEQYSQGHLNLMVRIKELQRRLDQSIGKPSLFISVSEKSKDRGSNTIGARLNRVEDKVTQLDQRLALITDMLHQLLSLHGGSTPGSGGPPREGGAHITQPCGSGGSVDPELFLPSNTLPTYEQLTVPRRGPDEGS
The data set can be described thus: Antagonist activity at KCNQ1 expressed in CHO cells incubated for 3 mins by automated patch clamp assay.

In data set [16] the test system is Brain. The data set can be described thus: Fraction unbound in rat brain homogenate. The data set is classed as ADME, tissue-based.
The nature of data set [17]: Drug uptake in Sprague-Dawley rat brain at 10 mg/kg, ip after 1 hr by LC/MS analysis. The data set is classed as ADME, organism-based. Also on record: dose 10 mg/kg, route intraperitoneal. Particulars: read-out: Drug uptake. A digest of the protocol:
as §1

Data set [18] concerns the target Voltage-gated potassium channel, IKs; KCNQ1(Kv7.1)/KCNE1(MinK) (Homo sapiens, UniProt P15382+P51787). Put plainly: Antagonist activity at KCNQ1/E1 expressed in CHO cells incubated for 3 mins by automated patch clamp assay.
In data set [19] the target is T1, Potassium voltage-gated channel subfamily KQT member 2. The data set can be described thus: Agonist activity at KCNQ2 expressed in CHO cells incubated for 3 mins by automated patch clamp assay. Type of data set: functional, cell-based. A digest of the protocol: (§2)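 Ionworks Quattro population patch clamp on CHO cells stably expressing KCNQ2, 7,000 cells/well in extracellular solution (mM: 137 NaCl, 4 KCl, 1 MgCl2, 1.8 CaCl2, 10 HEPES, 10 glucose, pH 7.4), amphotericin B (50 μg/ml) perforation. Held -90 mV, 2,000 ms step to -10 mV; steady-state current at pulse end before and 3 min after compound; % change versus pre-compound current. Cells >100 pA and seal >30 MΩ only.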

The target is the same in data set [20]. The data set can be described thus: Agonist activity at KCNQ2 expressed in CHO cells at 30 uM incubated for 3 mins by automated patch clamp assay. Type of data set: functional, cell-based. Summed up: as §2

In general, IC50 refers to the concentration that inhibits the measured activity by half. Higher therefore signals lower potency. The term inhibition denotes how much of the control response was suppressed. Usually EC50 stands for the midpoint of the concentration-response curve. Read a high EC50 as lower potency in that assay.

Cytochrome P450 2C9, sequence (P11712 whole entry): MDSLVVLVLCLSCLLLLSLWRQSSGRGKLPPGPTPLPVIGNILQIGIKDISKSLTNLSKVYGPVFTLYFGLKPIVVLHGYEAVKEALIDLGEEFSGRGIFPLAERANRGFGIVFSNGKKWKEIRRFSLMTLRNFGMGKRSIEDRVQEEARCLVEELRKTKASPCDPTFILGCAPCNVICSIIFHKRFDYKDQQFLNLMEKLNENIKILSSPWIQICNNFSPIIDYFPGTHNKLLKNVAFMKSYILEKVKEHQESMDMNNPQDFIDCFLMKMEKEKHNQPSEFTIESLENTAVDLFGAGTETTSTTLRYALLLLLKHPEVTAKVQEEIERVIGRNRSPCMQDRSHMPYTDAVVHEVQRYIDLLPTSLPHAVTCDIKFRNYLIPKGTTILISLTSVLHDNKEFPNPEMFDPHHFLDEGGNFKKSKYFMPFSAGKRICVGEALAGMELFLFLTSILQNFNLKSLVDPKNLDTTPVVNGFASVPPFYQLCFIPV
Melatonin receptor type 1A (Homo sapiens), sequence (P48039 whole entry): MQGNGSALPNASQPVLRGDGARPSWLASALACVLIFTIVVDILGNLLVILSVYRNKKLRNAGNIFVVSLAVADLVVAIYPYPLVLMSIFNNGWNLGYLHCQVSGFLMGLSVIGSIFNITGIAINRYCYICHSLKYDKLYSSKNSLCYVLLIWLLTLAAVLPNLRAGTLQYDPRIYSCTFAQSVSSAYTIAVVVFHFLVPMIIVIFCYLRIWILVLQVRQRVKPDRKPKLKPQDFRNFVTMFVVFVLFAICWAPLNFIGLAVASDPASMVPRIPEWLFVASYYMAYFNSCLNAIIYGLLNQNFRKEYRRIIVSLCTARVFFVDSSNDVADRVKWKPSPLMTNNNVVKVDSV

With `CCC(C(=O)Nc1ccccc1N1CCCC1)c1ccc(Cl)cc1` (racemic), in data set [1], the Ratio IC50 is over 40. The same compound registered a concentration for half-maximal inhibition (IC50) in data set [2] of 280 nM.
With `C[C@H](C(=O)Nc1ccccc1N1CCCC1)c1ccccc1`, the Ratio IC50 in data set [1] was over 40.
Regarding `CCC(C(=O)Nc1ccccc1N1CCCC1)c1ccccc1F` (racemic), in data set [1], the Ratio IC50 is over 40. Moreover, it took 440 nM to reach half-maximal inhibition in [2] (IC50).
In the same order, the values of `CCC(C(=O)Nc1ccccc1N1CCCC1)c1cccc(C(F)(F)F)c1` (racemic) are over 40 and 390 nM.
For the compound `CC[C@H](C(=O)Nc1ccccc1N1CCCC1)c1ccccc1`, the results for the concentration at 1 h in data set [3] and in data set [17] were 116 ng/mL and 208 ng/g, respectively. Also, the values for the Fu in data set [4] and in data set [16] were 0.6% and 0.3%, respectively. In addition, the IC50 in data set [5] came out at 120 nM; in data set [9], 19900 nM; in [10], 200 nM; in data set [11], 6100 nM; in data set [12] it was 18900 nM; in [15], 2920 nM. In addition, the IC50 in data set [2] was determined as 70 nM; in [18], 8120 nM. This compound came in with an inhibition in [6] of 61%. Moreover, the inhibition entry in data set [7], in [13] and in [14] was “inactive” throughout. The “inhibition (INH)” value in data set [8] is listed as “Not Active”.
On to `CCC(C(=O)Nc1ccccc1N1CCCC1)c1cccc(Cl)c1` (racemic), for which, in data set [1], the Ratio IC50 was over 40. For the same compound, in data set [2], the midpoint of inhibition, the IC50, lay at 240 nM.
`O=C(Cc1cccc(Cl)c1)Nc1ccccc1N1CCOCC1`: in [19], the EC50 is over 30000 nM.
Regarding `CCC(C(=O)Nc1ccccc1N1CCCC1)c1ccc(F)cc1` (racemic), the Ratio IC50 in data set [1] was over 40. In [2], this compound showed an IC50 of 130 nM.
Consider `CN(C(=O)Cc1ccccc1)c1ccccc1N1CCCC1`, for which the EC50 in data set [19] is over 30000 nM.
Turning to `CCC(C(=O)Nc1ccccc1N1CCCC1)c1cccc(OC)c1` (racemic), in data set [1], the Ratio IC50 is over 40. The same compound returned an IC50 in data set [2] of 120 nM.
The compound `COc1ccc(CC(=O)Nc2ccccc2N2CCCC2)cc1` came in with an EC50 in data set [19] of 1750 nM.
Regarding `Cc1cccc(CC(=O)Nc2ccccc2N2CCCC2)c1`, in data set [19], the 50% effective concentration (EC50) was 1320 nM.
For the compound `CCC(C(=O)Nc1ccccc1N1CCCC1)c1cccc(C)c1` (racemic), the Ratio IC50 in data set [1] is over 40. This compound also showed an IC50 in data set [2] of 330 nM.
`O=C(Cc1ccc(Cl)c(Cl)c1)Nc1ccccc1N1CCCC1` returned an EC50 in [19] of 1070 nM.
On the same count and under the same terms, under `O=C(Cc1cccc(Cl)c1)Nc1ccccc1-n1cccc1` stands 12300 nM.
`CC[C@H](C(=O)Nc1ccccc1N1CCCCC1)c1ccccc1`: the Ratio IC50 in data set [1] was over 40.
In [19], `CN(C)c1ccccc1NC(=O)Cc1cccc(Cl)c1` came in with an EC50 of 27400 nM.
Compound `O=C(Cc1ccccc1F)Nc1ccccc1N1CCCC1` showed an inhibition in [20] of 26.6%.
Take `CCC(C(=O)Nc1ccccc1N1CCCC1)c1cccc(F)c1` (racemic): the Ratio IC50 in data set [1] is over 40. In addition, the IC50 in data set [2] amounted to 360 nM.
